According to ChEMBL document CHEMBL4422614 (Eur J Med Chem, 2019):
Activity calls are given as the source filed them. The calls are words filed in the database; no cut-off is given here.

Experiments:
[1] = Acute Toxicity in C57BL/6 mouse assessed as mouse mortality up to 2000 mg/kg, ig measured over 14 days; assay type: organism-based; conditions: in vivo, po, 336 h
How it was run: (§1)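 Mice given a single intragastric dose of test compound at various dosages, then observed for 14 days for death and abnormal behaviour. On day 14, animals were sacrificed and heart, liver, lungs and kidneys examined.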

[2] = Toxicity in amyloid beta (25 to 35 residues) induced C57BL/6J mouse model of Alzheimer's disease assessed as loss of body weight at 30 mg/kg/day, ig administered for 26 consecutive days; assay type: organism-based; conditions: in vivo, po
How it was run: (§2)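 Mice were randomized into 7 groups. All except sham got an ICV injection of Aβ25-35 (3 nmol); sham got the same volume of saline ICV. Dosing was intragastric daily for 26 days, with 0.5% CMC-Na as vehicle for sham and model. Body weight, diarrhea and emesis-like behavior were monitored.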

Mus musculus [3] = assay: Cognition enhancement activity in amyloid beta (25 to 35 residues) induced C57BL/6J mouse model of Alzheimer's disease assessed as swimming path length in virtual platform at 30 mg/kg/day, ig administered for 26 consecutive days by Morris water maze test (10.2 +/- 3.2 cm); assay type: functional; how it was run: as §2
[4] = Metal chelating activity of the compound assessed as formation of ferrous-compound complex at 50 uM after 30 mins by UV-vis spectrophotometric analysis
How it was run: (§3)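 UV-vis absorption spectra of compound (50 µM) were recorded in HEPES buffer alone and with 50 µM CuSO4, ZnCl2, FeSO4 or FeCl3, and spectral changes were assessed.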

[5] = Acute Toxicity in C57BL/6 mouse lung assessed as tissue damage up to 2000 mg/kg, ig after 14 days by microscopic analysis; assay type: organism-based; conditions: in vivo, po, 336 h; how it was run: as §1
Mus musculus [6] = assay: (§4) Neuroprotection in amyloid beta (25 to 35 residues) induced C57BL/6J mouse model of Alzheimer's disease assessed as reduction in ratio of apoptotic neuron in DG hippocampus region at 30 mg/kg/day, ig administered for 26 consecutive days by hematoxylin and eosin staining-based light microscopic analysis (reference value: 55.8 +/- 7.2%); assay type: ADME, organism-based; set-up: scale not given: the % may be the effect or the level left; conditions: in vivo, po
How it was run: (§5)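 Hippocampal CA1, CA3 and DG neurons were stained with H&E after the Aβ25-35 ICV model and 26-day intragastric dosing. Denatured cell index = denatured cells/total cells, n = 5. Values are mean ± SD, two-way ANOVA versus model.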

Mus musculus [7] = assay: as §4, with “CA3” for “DG”, “80.2” for “55.8”, “8.6%)” for “7.2%)”; assay type: ADME, organism-based; set-up: scale not given: the % may be the effect or the level left; conditions: in vivo, po; how it was run: as §5
[8] = Drug metabolism in Sprague-Dawley rat liver microsomes assessed as metabolic rate up to 180 mins in presence of NADPH by UV-based LC-MS/MS analysis; assay type: ADME, Microsome; conditions: 3 h
[9] = Nephrotoxicity in C57BL/6 mouse assessed as abnormal changes up to 2000 mg/kg, ig after 14 days by microscopic analysis; assay type: toxicity, organism-based; conditions: in vivo, po, 336 h; how it was run: as §1
in vitro [10] = conditions: Sprague-Dawley, rat, liver microsomes
[11] = Metal chelating activity of the compound assessed as formation of zinc-compound complex at 50 uM after 30 mins by UV-vis spectrophotometric analysis; how it was run: as §3
[12] = Toxicity in amyloid beta (25 to 35 residues) induced C57BL/6J mouse model of Alzheimer's disease assessed as diarrhea at 30 mg/kg/day, ig administered for 26 consecutive days; assay type: organism-based; conditions: in vivo, po; how it was run: as §2
[13] = Hepatotoxicity in C57BL/6 mouse assessed as abnormal changes up to 2000 mg/kg, ig after 14 days by microscopic analysis; assay type: toxicity, organism-based; conditions: in vivo, po, 336 h; how it was run: as §1
Mus musculus [14] = assay: Cognition enhancement activity in amyloid beta (25 to 35 residues) induced C57BL/6J mouse model of Alzheimer's disease assessed as swimming speed at 30 mg/kg/day, ig administered for 26 consecutive days by Morris water maze test (reference value: 15.6 +/- 2.4 cm/sec); assay type: functional; how it was run: as §2
SH-SY5Y [15] = assay: Cytotoxicity against human SH-SY5Y cells assessed as effect on cell viability at 10 uM after 24 hrs by MTT assay; assay type: cell-based
How it was run: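 SH-SY5Y viability was measured by MTT after exposure to compounds at 10 µM. Results are percent of vehicle control from three independent experiments.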

[16] = Metal chelating activity assessed as inhibition of Cu(II)/ascorbate-induced ROS production by measuring […] level at 10 uM by fluorescence assay
How it was run: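 A Cu-ascorbate redox system in PBS (pH 7.4) at 37 °C, with Cu(II) 5 µM, ascorbate 150 µM and coumarin-3-carboxylic acid 50 µM as the hydroxyl radical trap. Compound was pre-incubated 10 min before ascorbate was added. Fluorescence of 7-hydroxy-CCA (ex 395, em 450 nm) was read every 30 s for 15 min.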

[17] = Acute Toxicity in C57BL/6 mouse assessed as abnormal behavior up to 2000 mg/kg, ig measured over 14 days; assay type: organism-based; conditions: in vivo, po, 336 h; how it was run: as §1
Mus musculus [18] = assay: Cognition enhancement activity in amyloid beta (25 to 35 residues) induced C57BL/6J mouse model of Alzheimer's disease assessed as decrease in escape latancy at 30 mg/kg/day, ig administered for 26 consecutive days by Morris water maze test; assay type: functional, organism-based; how it was run: as §2
[19] = Metal chelating activity of the compound assessed as formation of ferric-compound complex at 50 uM after 30 mins by UV-vis spectrophotometric analysis; how it was run: as §3
[20] = Acute Toxicity in C57BL/6 mouse lung assessed as abnormal changes up to 2000 mg/kg, ig after 14 days by microscopic analysis; assay type: organism-based; conditions: in vivo, po, 336 h; how it was run: as §1
[21] = Metal chelating activity assessed as inhibition of Cu(II)-induced amyloid beta (1 to 42 residues) aggregation at 25 uM after 24 hrs by TEM assay
How it was run: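 Samples were prepared as for the ThT assay. 10 µL aliquots were applied to carbon-coated copper grids for 2 min, then stained with 3% phosphotungstic acid for 2 min and imaged by transmission electron microscopy.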

[22] = Hepatotoxicity in C57BL/6 mouse assessed as tissue damage up to 2000 mg/kg, ig after 14 days by microscopic analysis; assay type: toxicity, organism-based; conditions: in vivo, po, 336 h; how it was run: as §1
Mus musculus [23] = assay: Cognition enhancement activity in amyloid beta (25 to 35 residues) induced C57BL/6J mouse model of Alzheimer's disease assessed as increase in number of virtual platform crossing at 30 mg/kg/day, ig administered for 26 consecutive days by Morris water maze test; assay type: functional, organism-based; how it was run: as §2
[24] = Metal chelating activity of the compound assessed as formation of cupric-compound complex at 50 uM after 30 mins by UV-vis spectrophotometric analysis; how it was run: as §3
[25] = Toxicity in amyloid beta (25 to 35 residues) induced C57BL/6J mouse model of Alzheimer's disease assessed as emesis at 30 mg/kg/day, ig administered for 26 consecutive days; assay type: organism-based; conditions: in vivo, po; how it was run: as §2
SH-SY5Y [26] = assay: Antioxidant activity in human SH-SY5Y cells assessed as inhibition of t-BuOOH-induced intracellular oxidative stress by measuring ROS level preincubated for 24 hrs followed by t-BuOOH addition and measured after 30 mins by DCFH-DA dye-based fluorescence assay; assay type: functional, cell-based
[27] = Cardiotoxicity in C57BL/6 mouse assessed as abnormal changes up to 2000 mg/kg, ig after 14 days by microscopic analysis; assay type: toxicity, organism-based; conditions: in vivo, po, 336 h; how it was run: as §1
[28] = Cardiotoxicity in C57BL/6 mouse assessed as tissue damage up to 2000 mg/kg, ig after 14 days by microscopic analysis; assay type: toxicity, organism-based; conditions: in vivo, po, 336 h; how it was run: as §1
[29] = target: 3',5'-cyclic-AMP phosphodiesterase 4D (Homo sapiens, UniProt Q08499); assay: Inhibition of human PDE4D2 (86 to 413 residues) catalytic domain using [3H]-cAMP as substrate after 15 mins by liquid scintillation counting method
Mus musculus [30] = assay: (§6) Neuroprotection in C57BL/6J mouse model of amyloid beta (25 to 35 residues) induced Alzheimer's disease assessed as reduction in ratio of apoptotic neuron in CA1 hippocampus region at 30 mg/kg/day, ig administered for 26 consecutive days by hematoxylin and eosin staining-based light microscopic analysis (reference value: 40.6 +/- 12.5%); assay type: ADME, organism-based; set-up: scale not given: the % may be the effect or the level left; conditions: in vivo, po; how it was run: as §5
in vitro [31] = conditions: PAMPA
[32] = Nephrotoxicity in C57BL/6 mouse assessed as tissue damage up to 2000 mg/kg, ig after 14 days by microscopic analysis; assay type: toxicity, organism-based; conditions: in vivo, po, 336 h; how it was run: as §1
[33] = Antioxidant activity assessed as trolox equivalent of AAPH-induced radical scavenging activity at 10 to 20 uM preincubated for 10 mins followed by AAPH addition measured every minute for 120 mins by ORAC fluorescein assay; assay type: functional
How it was run: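 ORAC values are expressed as trolox equivalents, mean ± SD of three independent experiments.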

[34] = Acute Toxicity in C57BL/6 mouse up to 2000 mg/kg, ig measured every 14 days; assay type: organism-based; conditions: in vivo, po, 336 h; how it was run: as §1
Mus musculus [35] = assay: Cognition enhancement activity in amyloid beta (25 to 35 residues) induced C57BL/6J mouse model of Alzheimer's disease assessed as swimming time in effective region at 30 mg/kg/day, ig administered for 26 consecutive days by Morris water maze test (4.3 +/- 1.3 sec); assay type: functional; how it was run: as §2
Mus musculus [36] = assay: Cognition enhancement activity in amyloid beta (25 to 35 residues) induced C57BL/6J mouse model of Alzheimer's disease assessed as decrease in escape latancy at 4 mg/kg/day, ig administered for 26 consecutive days by Morris water maze test; assay type: functional, organism-based; how it was run: as §2
Mus musculus [37] = assay: as §6, with “in” for “in C57BL/6J mouse model of”, “induced C57BL/6J mouse model of” for “induced”, “4” for “30”; assay type: ADME, organism-based; set-up: scale not given: the % may be the effect or the level left; conditions: in vivo, po; how it was run: as §5
Mus musculus [38] = assay: Cognition enhancement activity in amyloid beta (25 to 35 residues) induced C57BL/6J mouse model of Alzheimer's disease assessed as swimming path length in virtual platform at 4 mg/kg/day, ig administered for 26 consecutive days by Morris water maze test (10.2 +/- 3.2 cm); assay type: functional; how it was run: as §2
Mus musculus [39] = assay: as §4, with “4” for “30”; assay type: ADME, organism-based; set-up: scale not given: the % may be the effect or the level left; conditions: in vivo, po; how it was run: as §5
Mus musculus [40] = assay: Cognition enhancement activity in amyloid beta (25 to 35 residues) induced C57BL/6J mouse model of Alzheimer's disease assessed as swimming speed at 4 mg/kg/day, ig administered for 26 consecutive days by Morris water maze test (reference value: 15.6 +/- 2.4 cm/sec); assay type: functional; how it was run: as §2
Mus musculus [41] = assay: Cognition enhancement activity in amyloid beta (25 to 35 residues) induced C57BL/6J mouse model of Alzheimer's disease assessed as swimming time in effective region at 4 mg/kg/day, ig administered for 26 consecutive days by Morris water maze test (4.3 +/- 1.3 sec); assay type: functional; how it was run: as §2
Mus musculus [42] = assay: Cognition enhancement activity in amyloid beta (25 to 35 residues) induced C57BL/6J mouse model of Alzheimer's disease assessed as increase in number of virtual platform crossing at 4 mg/kg/day, ig administered for 26 consecutive days by Morris water maze test; assay type: functional, organism-based; how it was run: as §2
Mus musculus [43] = assay: as §4, with “CA3” for “DG”, “4” for “30”, “80.2” for “55.8”, “8.6%)” for “7.2%)”; assay type: ADME, organism-based; set-up: scale not given: the % may be the effect or the level left; conditions: in vivo, po; how it was run: as §5

3',5'-cyclic-AMP phosphodiesterase 4D, sequence (Q08499 whole entry, the tested form may be a part): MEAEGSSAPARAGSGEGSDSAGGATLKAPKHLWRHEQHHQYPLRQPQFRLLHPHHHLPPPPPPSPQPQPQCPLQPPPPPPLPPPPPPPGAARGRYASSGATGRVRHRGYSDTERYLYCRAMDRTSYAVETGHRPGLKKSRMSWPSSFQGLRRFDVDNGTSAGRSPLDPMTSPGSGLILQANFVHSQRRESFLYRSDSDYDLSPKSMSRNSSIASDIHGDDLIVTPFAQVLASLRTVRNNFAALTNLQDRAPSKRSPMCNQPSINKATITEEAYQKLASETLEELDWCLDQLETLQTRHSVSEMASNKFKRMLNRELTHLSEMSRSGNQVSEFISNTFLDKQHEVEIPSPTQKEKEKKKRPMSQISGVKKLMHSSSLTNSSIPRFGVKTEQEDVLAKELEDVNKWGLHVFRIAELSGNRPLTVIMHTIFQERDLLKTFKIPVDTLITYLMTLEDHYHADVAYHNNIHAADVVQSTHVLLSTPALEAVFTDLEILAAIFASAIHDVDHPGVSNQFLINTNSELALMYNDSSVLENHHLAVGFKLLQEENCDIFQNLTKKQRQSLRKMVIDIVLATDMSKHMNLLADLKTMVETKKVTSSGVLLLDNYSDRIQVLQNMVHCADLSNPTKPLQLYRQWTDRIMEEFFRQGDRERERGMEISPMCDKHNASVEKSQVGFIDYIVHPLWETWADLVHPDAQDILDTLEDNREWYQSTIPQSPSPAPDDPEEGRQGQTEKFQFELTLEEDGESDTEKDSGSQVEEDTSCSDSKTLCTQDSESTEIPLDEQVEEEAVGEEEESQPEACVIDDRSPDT

Compound: Cl.O=C(Nc1ccc(O)c2ncccc12)c1ccc(OC(F)F)c(OCC2CC2)c1
- Activity [1]: Non-Toxic
- Activity [2]: Non-Toxic
- Activity (Mus musculus [3]): 19 cm
- Activity [4]: Active
- Activity [5]: Non-Toxic
- Activity (Mus musculus [6]): 18.7%
- Activity (Mus musculus [7]): 7.9%
- K [8]: 0.00767 min⁻¹
- Activity [9]: Non-Toxic
- half-life (in vitro [10]): 1.5 h
- Activity [11]: Active
- Activity [12]: Non-Toxic
- Activity [13]: Non-Toxic
- Activity (Mus musculus [14]): 15 cm/s
- Activity (SH-SY5Y [15]): Non-Toxic
- Activity [16]: Active
- Activity [17]: Non-Toxic
- Activity (Mus musculus [18]): Active
- Activity [19]: Active
- Activity [20]: Non-Toxic
- Activity [21]: Active
- Activity [22]: Non-Toxic
- Activity (Mus musculus [23]): Active
- Activity [24]: Active
- Activity [25]: Non-Toxic
- Activity (SH-SY5Y [26]): Dose-dependent effect
- Activity [27]: Non-Toxic
- Activity [28]: Non-Toxic
- IC50 [29]: 399 nM
- Activity (Mus musculus [30]): 12.5%
- Papp at 10 h, 100 ug/ml (in vitro [31]): 12.9 ×10⁻⁶ cm/s
- Activity [32]: Non-Toxic
- Activity [33]: 0.6 equiv
- Activity [34]: Non-Toxic
- Time (Mus musculus [35]): 6.8 s

Compound: O=C(Nc1c(Cl)cncc1Cl)c1ccc(OC(F)F)c(OCC2CC2)c1 [ROFLUMILAST]
- Activity (Mus musculus [36]): Active
- Activity (Mus musculus [37]): 16.5%
- Activity (Mus musculus [38]): 16 cm
- Activity (Mus musculus [39]): 25.1%
- Activity (Mus musculus [40]): 14.5 cm/s
- Time (Mus musculus [41]): 5.4 s
- Activity (Mus musculus [42]): Active
- Activity (Mus musculus [43]): 38.7%
- Papp at 10 h, 100 ug/ml (in vitro [31]): 9.22 ×10⁻⁶ cm/s
- Activity [33]: 0.067 equiv
